The values that follow come from the array DNA melting data of Ke et al. (doi:10.1101/2024.01.08.574731).

Data set [1] can be described thus: folding enthalpy; higher = less favourable; fluorescence melt of hairpins on a sequencing array, two-state fit. Conditions: sodium 0.088 M. An outline of the steps: (§1)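 Folding enthalpy and melting temperature were estimated with bootstrapped two-state fits and combined across four replicates by inverse-variance weighting, with fitted temperatures raised by 9.35 °C to match UV melts. The data were Cy3 fluorescence of library hairpins, with annealed Cy3 and quencher oligos, on a sequenced MiSeq flow cell in 50 mM Na-HEPES pH 8.0, 25 mM NaCl, imaged in 2.5 °C steps up to 60 °C and normalised to pre-quench Cy3 and control constructs.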

Data set [2] is described as follows: melting temperature; fluorescence melt of hairpins on a sequencing array, two-state fit, raised by 9.35 °C to match UV melts. As to conditions: sodium 0.088 M. An outline of the steps:
as §1

Consider GGGAACACGAAAGTGCCC (((..(((....)))))), for which the folding enthalpy in data set [1] is -19.8 kcal/mol. Moreover, in data set [2], the Tm was determined as 45 °C.
On to GGGAACCGAAAGGTACCC (((.(((....))).))), for which the folding enthalpy in data set [1] was -34.5 kcal/mol. Also, the Tm in data set [2] was 58.6 °C.
Turning to GGGAACGAAAGTTCACCC ((((((....)))..))), in data set [1], the folding enthalpy is -20.7 kcal/mol. Further, the Tm in data set [2] worked out at 51.6 °C.
Taken in the same sequence, the figures for GGGAACGAAAGTTCTCCC ((((((....)))..))) were -14.7 kcal/mol and 45 °C.
Take GGGAACGGAAACGTCCCC (((.(((....))).))): the folding enthalpy in data set [1] was -30.7 kcal/mol. For the same sequence, the Tm in data set [2] worked out at 50.2 °C.
For GGGAAGCCGAAAGGCCCC (((..(((....)))))) the same measures were -16.3 kcal/mol and 50.6 °C.
Taken in the same sequence, the figures for GGGAAGGCGAAAGCCCCC (((..(((....)))))) were -14 kcal/mol and 48.1 °C.
As to GGGAATGGAAACATTTCC ((.((((....)))).)), in data set [1], the folding enthalpy is -32 kcal/mol. In data set [2], the Tm came to 45.1 °C.
Regarding GGGACCCGAAAGGGCCC (((.(((....)))))), in data set [1], the folding enthalpy was -19 kcal/mol. Besides, in data set [2], the Tm is 66 °C.
As for GGGACCGAAAGGTACCCC ((((((....)))..))), in data set [1], the folding enthalpy was -12.5 kcal/mol. Moreover, the Tm in data set [2] was 61.3 °C.
Taken in the same sequence, the figures for GGGACCGAAAGGTAGCCC ((((((....)))..))) were -16 kcal/mol and 43.2 °C.
Turning to GGGACCGAAAGGTGCCCC ((((((....)))..))), the folding enthalpy in data set [1] was -13.5 kcal/mol. Besides, in data set [2], the Tm is 57.6 °C.
For GGGACCGAAAGGTGTCCC ((((((....)))..))), the folding enthalpy in data set [1] was -23.4 kcal/mol. Further, the Tm in data set [2] came out at 51.3 °C.
Take GGGACCGGAAACAGTCCC (((((.(....).))))): in data set [1], the folding enthalpy was -34.5 kcal/mol. Also, the Tm in data set [2] is 49.4 °C.
Taken in the same sequence, the figures for GGGACGACGAAAGTCCCC (((..(((....)))))) were -15.2 kcal/mol and 49.2 °C.
On to GGGACTCGAAAGAGACCC (((.(((....))).))), for which the folding enthalpy in data set [1] is -39.2 kcal/mol. Also, the Tm in data set [2] was determined as 59.5 °C.
For GGGAGAGCGAAAGCTCCC (((..(((....)))))) the same measures were -15.8 kcal/mol and 53.7 °C.
As to GGGAGATCGAAAGATCCC (((..(((....)))))), the folding enthalpy in data set [1] was -14.5 kcal/mol. Besides, the Tm in data set [2] is 49.8 °C.
For GGGAGCGAAAGCTACCC ((((((....))).))) the same measures were -15.7 kcal/mol and 62.8 °C.
Taken in the same sequence, the figures for GGGAGCGAAAGCTGGCCC ((((((....)))..))) were -14 kcal/mol and 39.8 °C.
For GGGAGCGGAAACGTTCCC ((((.((....)).)))) the same measures were -48.9 kcal/mol and 55.5 °C.
As for GGGAGTGAAAACTCCC ((((((....)))))), in data set [1], the folding enthalpy was -34.1 kcal/mol. The Tm in data set [2] was found to be 65.2 °C.
Turning to GGGAGTGGAAACACTCTC (.(((((....))))).), the folding enthalpy in data set [1] was -25.1 kcal/mol. In data set [2], the Tm amounted to 51.7 °C.
Taken in the same sequence, the figures for GGGATAGGAAACTATTCC ((.((((....)))).)) were -34.3 kcal/mol and 40.7 °C.
Taken in the same sequence, the figures for GGGATCCCGAAAGGGCCC (((..(((....)))))) were -16.4 kcal/mol and 45 °C.
Taken in the same sequence, the figures for GGGATCGAAAGATACCC ((((((....))).))) were -21.2 kcal/mol and 51.6 °C.
With GGGATCGAAAGATATCCC ((((((....)))..))), the folding enthalpy in data set [1] was -25 kcal/mol. Besides, the Tm in data set [2] came out at 39.8 °C.
GGGATCGAAAGATTCCCC ((((((....)))..))): the folding enthalpy in data set [1] is -18.8 kcal/mol. The Tm in data set [2] was 49.3 °C.
Taken in the same sequence, the figures for GGGATCGGAAACGATCTC (.(((((....))))).) were -31.9 kcal/mol and 54.2 °C.
Taken in the same sequence, the figures for GGGATCTCGAAAGAGCCC (((..(((....)))))) were -27.9 kcal/mol and 51.2 °C.
Taken in the same sequence, the figures for GGGATGCGAAAGCAACCC (((.(((....))).))) were -24.4 kcal/mol and 63.6 °C.
For GGGATGGAAACATCCC ((((((....)))))), the folding enthalpy in data set [1] was -41.4 kcal/mol. For the same sequence, the Tm in data set [2] was 60.7 °C.
For GGGATGGGAAACCACCCC (((.(((....))).))) the same measures were -32 kcal/mol and 47.3 °C.
On to GGGATTACGAAAGTACCC (((..(((....)))))), for which, in data set [1], the folding enthalpy is -17.1 kcal/mol. Moreover, the Tm in data set [2] was determined as 34.1 °C.
For GGGCAACGAAAGTTACCC (((.(((....))).))), in data set [1], the folding enthalpy was -38.9 kcal/mol. Moreover, in data set [2], the Tm stood at 52.2 °C.
Consider GGGCAACGAAAGTTCCC (((.(((....)))))), for which, in data set [1], the folding enthalpy is -22.1 kcal/mol. In data set [2], the Tm amounted to 47.4 °C.
Consider GGGCAAGGAAACTTGTCC ((.((((....)))).)), for which, in data set [1], the folding enthalpy was -40.7 kcal/mol. Besides, the Tm in data set [2] was 52.3 °C.
GGGCACCGAAAGGTCCCC (((.(((....))).))): the folding enthalpy in data set [1] was -17.8 kcal/mol. In addition, the Tm in data set [2] worked out at 54.7 °C.
For GGGCACGAAAGTGATCCC ((((((....)))..))) the same measures were -19.4 kcal/mol and 50.3 °C.
Taken in the same sequence, the figures for GGGCACGAAAGTGTACCC ((((((....)))..))) were -18.4 kcal/mol and 50.3 °C.
Taken in the same sequence, the figures for GGGCACTCGAAAGAGCCC (((..(((....)))))) were -31.1 kcal/mol and 50.9 °C.
Regarding GGGCAGACGAAAGTCCCC (((..(((....)))))), in data set [1], the folding enthalpy was -16.8 kcal/mol. Moreover, in data set [2], the Tm turned out to be 42.9 °C.
For GGGCATGGAAACATGTCC ((.((((....)))).)), the folding enthalpy in data set [1] is -43.4 kcal/mol. Moreover, the Tm in data set [2] worked out at 54.3 °C.
For the sequence GGGCCACCGAAAGGTCCC (((..(((....)))))), in data set [1], the folding enthalpy is -17.8 kcal/mol. Also, in data set [2], the Tm came to 41.3 °C.
For GGGCCACGAAAGTGCCCC (((.(((....))).))) the same measures were -17.3 kcal/mol and 59.3 °C.
For GGGCCAGGAAACCGGCCC (((((.(....).))))) the same measures were -33.2 kcal/mol and 64 °C.
On to GGGCCAGGAAACTGACCC (((.(((....))).))), for which the folding enthalpy in data set [1] was -40 kcal/mol. Moreover, in data set [2], the Tm turned out to be 50.4 °C.
Consider GGGCCCCGAAAGGGACCC (((.(((....))).))), for which, in data set [1], the folding enthalpy is -26 kcal/mol. Further, in data set [2], the Tm was 69 °C.
For GGGCCCGAAAGGGCGCCC ((((((....)))..))), the folding enthalpy in data set [1] is -9.86 kcal/mol. In data set [2], the Tm was found to be 58.2 °C.
Taken in the same sequence, the figures for GGGCCCGAAAGGGGACCC ((((((....)))..))) were -14.4 kcal/mol and 65.1 °C.
As for GGGCCCGAAAGGGTGCCC ((((((....)))..))), the folding enthalpy in data set [1] was -15.7 kcal/mol. Besides, the Tm in data set [2] was determined as 60.2 °C.
For GGGCCTCGAAAGAGACCC (((.(((....))).))) the same measures were -43 kcal/mol and 56 °C.
GGGCCTGCGAAAGCACCC (((..(((....)))))): the folding enthalpy in data set [1] is -9.63 kcal/mol. In data set [2], the Tm came out at 50.5 °C.
Taken in the same sequence, the figures for GGGCCTGGAAACGGGCCC (((((.(....).))))) were -38.7 kcal/mol and 68.9 °C.
